Results reported in ChEMBL document CHEMBL3351406, “Synthesis and biological evaluation of the [d-MeAla(11)]-epimer of coibamide A” (Bioorg Med Chem Lett, 2015).
Where a SMILES comes first, the peptide text is derived from it. Bridges are numbered along the chain shown (N, C = ends). [ ]: non-standard residue; d: D form. The star is where a group is joined. NMe2Val = CC(C)[C@@H](C(=O)*)N(C)C; NMeI = CC[C@H](C)[C@H](NC)C(=O)O; NMeT = CN[C@H](C(=O)O)[C@@H](C)O; NMeL = CN[C@@H](CC(C)C)C(=O)O; Hiv = CC(C)[C@H](O)C(=O)O; NMeS = CN[C@@H](CO)C(=O)O; NMeA = CN[C@@H](C)C(=O)O; dNMeA = CN[C@H](C)C(=O)O

What was measured:
Type in all cases: functional, cell-based
NCI-H292 = assay: Cytotoxicity against human NCI-H292 cells assessed as growth inhibition after 72 hrs by MTT assay; conditions: NCI-H292, 72 h
Method in brief: (§1)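 Media: PC-3 in DMEM with 10% FBS, 2 mM L-glutamine and penicillin/streptomycin; SF-295, MDA-MB-231 and H292 in RPMI-1640 with 10% FBS, 2 mM L-glutamine, 1 mM pyruvate and penicillin/streptomycin. Cells were seeded at 3,000 per well 16 h before adding compound or DMSO vehicle, then kept 72 h at 5% CO2. Viability was measured by MTT, normalised to vehicle-treated cells as 100%.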

[1] = Cytotoxicity against human PC3 cells assessed as growth inhibition after 72 hrs by MTT assay; conditions: PC-3, 72 h; method in brief: as §1
MDA-MB-231 = assay: Cytotoxicity against human MDA-MB-231 cells assessed as growth inhibition after 72 hrs by MTT assay; conditions: MDA-MB-231, 72 h; method in brief: as §1
SF-295 = assay: Cytotoxicity against human SF295 cells assessed as growth inhibition after 72 hrs by MTT assay; conditions: SF-295, 72 h; method in brief: as §1
[2] = Cytotoxicity against human HCT116 cells assessed as growth inhibition after 72 hrs by MTS assay; conditions: HCT-116, 72 h
Method in brief: (§2)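 Seeding per well: A549 500 cells (DMEM), HCT-116 5000 (McCoy's 5A), MCF-7 5000 (EMEM), B16 2000 (DMEM). All media had 10% FBS; cells kept at 37 °C, 5% CO2. Cells settled 6 h, then received compounds pre-diluted 250-fold from DMSO into medium, and were exposed 72 h. Wells were washed with phenol-red-free medium, given MTS for 40 min, and read at 490 nm absorbance.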

MCF7 = assay: Cytotoxicity against human MCF7 cells assessed as growth inhibition after 72 hrs by MTS assay; conditions: MCF7, 72 h; method in brief: as §2
A549 = assay: Cytotoxicity against human A549 cells assessed as growth inhibition after 72 hrs by MTS assay; conditions: A549, 72 h; method in brief: as §2
B16 = assay: Cytotoxicity against mouse B16 cells assessed as growth inhibition after 72 hrs by MTS assay; conditions: B16, 72 h; method in brief: as §2

SMILES | IC50 (NCI-H292) [nM] | IC50 [1] [nM] | IC50 (MDA-MB-231) [nM] | IC50 (SF-295) [nM] | IC50 [2] [nM] | IC50 (MCF7) [nM] | IC50 (A549) [nM] | IC50 (B16) [nM]
CC[C@H](C)[C@H]1C(=O)N[C@@H](C)C(=O)N(C)[C@@H](CC(C)C)C(=O)N[C@@H](Cc2ccc(OC)cc2)C(=O)N(C)[C@@H](C)C(=O)O[C@H](C)[C@H](N(C)C(=O)[C@H](CC(C)C)N(C)C(=O)[C@H](COC)N(C)C(=O)[C@@H](OC(=O)[C@H](C(C)C)N(C)C)C(C)C)C(=O)N(C)[C@@H](COC)C(=O)N1C (NMe2Val-[Hiv][NMeS](Me)[NMeL][NMeT][NMeS](Me)[NMeI]A[NMeL]Y(Me)[NMeA]; ester 4-C) | 124 | 80 | 66 | 219 |  |  |  | 
CC[C@H](C)[C@H]1C(=O)N[C@@H](C)C(=O)N(C)[C@@H](CC(C)C)C(=O)N[C@@H](Cc2ccc(OC)cc2)C(=O)N(C)[C@H](C)C(=O)O[C@H](C)[C@H](N(C)C(=O)[C@H](CC(C)C)N(C)C(=O)[C@H](COC)N(C)C(=O)[C@@H](OC(=O)[C@H](C(C)C)N(C)C)C(C)C)C(=O)N(C)[C@@H](COC)C(=O)N1C (NMe2Val-[Hiv][NMeS](Me)[NMeL][NMeT][NMeS](Me)[NMeI]A[NMeL]Y(Me)[dNMeA]; ester 4-C) | 610 | 424 | 545 | 816 | 44.6 | 48.6 | 19 | 54.4
